HNF4A DNA FP: change in binding of human HNF4 alpha to DNA. HNF4a-FITC DNA binding, fluorescence polarization, 1 h. activity change, % at 10 µM. actives 0.3% (n = 360,000). AID 1224865; in the data active means activity change above about 30%, passing the limit was not always enough
Target sequence (P41235 whole entry, looked up): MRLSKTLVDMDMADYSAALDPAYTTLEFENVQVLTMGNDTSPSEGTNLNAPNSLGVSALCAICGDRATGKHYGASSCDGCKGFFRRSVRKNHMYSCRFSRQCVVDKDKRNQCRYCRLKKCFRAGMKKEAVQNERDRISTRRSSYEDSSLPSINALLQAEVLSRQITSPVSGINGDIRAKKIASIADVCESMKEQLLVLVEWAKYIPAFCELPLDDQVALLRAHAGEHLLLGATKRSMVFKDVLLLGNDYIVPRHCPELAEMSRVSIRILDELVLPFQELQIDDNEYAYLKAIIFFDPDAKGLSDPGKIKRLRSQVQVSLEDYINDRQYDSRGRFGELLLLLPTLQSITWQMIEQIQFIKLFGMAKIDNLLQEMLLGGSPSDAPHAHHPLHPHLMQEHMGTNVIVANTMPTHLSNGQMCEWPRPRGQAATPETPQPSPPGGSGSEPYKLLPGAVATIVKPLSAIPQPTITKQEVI
IDE cell activ: boosts human insulin-degrading enzyme activity in HEK cells | actives 0.073% (n = 340,000) | activation, % at 5.96 µM | FAbeta-B cleavage, fluorescence polarization; 0% vehicle, 100% cell-free pure enzyme wells | P14735;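 active means activation above the mean of all tested compounds plus 3 SD, set per screening campaign, cut at about 17% in these data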
TPT1 inh: blocks Candida albicans tRNA 2'-phosphotransferase. recombinant caTPT1, FP RNA substrate dephosphorylation. actives 0.81% (n = 300,000). inhibition, % at 5 µM. AID 1962;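 active means inhibition above the mean of all tested compounds plus 3 SD, set per screening campaign, cut at about 24% in these data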
TbMetRS inhib: Trypanosoma brucei MetRS inhibition; purified T. brucei MetRS, ATP depletion, Kinase-Glo luminescence; inhibition, % at 11.9 µM; actives 0.4% (n = 360,000); AID 624268;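 active means inhibition above a per-plate cutoff of the control wells' mean inhibition plus 3 SD, cut at about 5.5% in these data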
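Material – parasite MetRS enzyme · Medium – HEPES-MgCl2-KCl buffer plus DTT, spermine, BSA, pyrophosphatase · Reagent – ATP, methionine and E. coli bulk tRNA substrates · Times – 15 min enzyme-compound preincubation, 2 h reaction, 10 min detection, 25 °C · Measured by – luminescence of leftover ATP · Evaluation – percent inhibition relative to median high and low control wells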
CSN deneddyl inh: inhibitors of human CSN-mediated cullin deneddylation. inhibition, % at 12.5 µM. AID 651999. Purified CSN, SCF-Nedd8-OG deneddylation, fluorescence polarization. actives 0.38% (n = 360,000);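 active means pattern-corrected inhibition above about 35%, with an unprinted fluorescence ratio check between 0.5 and 1.5, limit read from the data, passing the limit was not always enough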
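Assay system: purified human Csn5 enzyme expressed in HEK293T cells; measure: % inhibition; also added: SCFSkp2-Nedd8OG substrate at 10 nM final; technique: fluorescence polarization; times: reaction 90 min, room temperature; medium: Tris buffer pH 7.5, NaCl, DTT, Tween-20, trehalose, ovalbumin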
IDE inh: inhibitors of human insulin-degrading enzyme in cells; inhibition, % at 5.59 µM; HEK cells, FAbetaB cleavage, fluorescence polarization; AID 434962; actives 0.41% (n = 320,000);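 active means percent inhibition above the average of all tested compounds plus 3 SD, set per screening campaign, cut at about 16% in these data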;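 further: IDE supplied by intact live HEK cells; FP after avidin binding of uncleaved biotin substrate so inhibition keeps polarization high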
TPT1 inh confirm: TPT1 (C. albicans) inhibition, confirmation; inhibition, % at 5 µM; recombinant caTPT1, fluorescence polarization, RNase T1 coupled; shares compounds with TPT1 inh; actives 74% (n = 2,400);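 active means inhibition above the primary screen limit, the mean inhibition of all tested compounds plus 3 SD, cut at about 25% in these data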
RNase T1 inh: counter-screen for TPT1 inhibitors: inhibitors of Aspergillus oryzae RNase T1; shares compounds with TPT1 inh; RNase T1 cleavage, fluorescence polarization, 1536-well; inhibition, % at 5 µM; actives 83% (n = 2,400);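 active means inhibition above the solvent-only control well mean plus 3 SD, limit set per screening run, cut at about 23% in these data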;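 further: inhibitors block cleavage so intact labeled substrate keeps polarization high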
Target sequence (P00651 whole entry, looked up): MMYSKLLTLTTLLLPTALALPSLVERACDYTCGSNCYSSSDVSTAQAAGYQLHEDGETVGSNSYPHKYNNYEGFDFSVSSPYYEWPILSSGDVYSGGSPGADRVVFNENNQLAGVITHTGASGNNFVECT
IDE inh confirm: confirmation of human insulin-degrading enzyme inhibitors in cells | HEK cells, FAbetaB cleavage, fluorescence polarization | actives 51% (n = 1,200) | inhibition, % at 5.59 µM | shares compounds with IDE inh;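 active means mean inhibition across triplicate wells above the cutoff set by the earlier primary insulin-degrading enzyme screen, cut at about 16% in these data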
HEK cytotox: kills HEK cells in IDE inhibitor counter-screen; shares compounds with IDE inh; HEK293 cytotoxicity, ATP luminescence; inhibition, % at 5.59 µM; actives 28% (n = 1,200); in the data active means inhibition above about 22%
Tb MetRS conf: Trypanosoma brucei MetRS inhibition confirmed; inhibition, % at 11.9 µM; actives 93% (n = 1,400); T. brucei MetRS enzyme, luminescence (ATP depletion); shares compounds with TbMetRS inhib; AID 624412; in the data active means inhibition above about 7%
Jurkat cytotox: Jurkat T cell cytotoxicity for MetRS hits | shares compounds with TbMetRS inhib | Jurkat cells viability, ATP luminescence | inhibition, % at 8.3 µM | actives 12% (n = 1,400) | AID 624413; in the data active means inhibition above about 15%
TbMetRS FP orth: inhibits T. brucei methionyl tRNA synthetase in orthogonal FP test. purified T. brucei MetRS, fluorescence polarization. actives 44% (n = 1,400). inhibition, % at 11.9 µM. shares compounds with TbMetRS inhib; in the data active means inhibition above about 17%
CSN deneddyl val: Csn5 (human) deneddylation inhibition, single-concentration validation; shares compounds with CSN deneddyl inh; Csn5 deneddylation of SCF-Nedd8OG, fluorescence polarization, 90 min; inhibition, % at 16.6 µM; actives 62% (n = 540); AID 720654; in the data active means inhibition above about 50%
MMP-2 counter: blocks human MMP-2 in a CSN deneddylation counter-screen; shares compounds with CSN deneddyl inh; recombinant MMP-2, FRET substrate fluorescence, 60 min; inhibition, % at 16.6 µM; actives 33% (n = 540); AID 720655;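 active means corrected plate-normalized z-score of 5 or more, or -5 or less, or inhibition of 15% or more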
Thrombin cntr: thrombin (bovine) inhibition, counter-screen for CSN hits | bovine thrombin cleavage of Ub4-pepOG, fluorescence polarization | actives 49% (n = 540) | shares compounds with CSN deneddyl inh | inhibition, % at 16.6 µM;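 active means inhibition at or above a set limit, with a fluorescence interference ratio between 0.5 and a set maximum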
Each line names hits and unclear results; the compound was inactive in the other large screens (follow-up assays come after a bar, where shown). Sampled rows, rich in hits. Any-hit rate of the full collection: about 1.7%.

CCN1/C(=C/c2ccc3cc(C)ccc3[n+]2CC)Sc2ccccc21	HNF4A DNA FP 119, TPT1 inh 84, CSN deneddyl inh 72, IDE inh 91 | TPT1 inh confirm 97 | RNase T1 inh 103 | IDE inh confirm 136 | HEK cytotox 113 | CSN deneddyl val 66 | MMP-2 counter -23 | Thrombin cntr inactive
CCOC(=O)SC1=N/C(=C\c2ccc(N(C)C)cc2)C(=O)S1	HNF4A DNA FP 79, TPT1 inh 82, CSN deneddyl inh 43 | TPT1 inh confirm 101 | RNase T1 inh 102 | CSN deneddyl val 80 | MMP-2 counter inactive | Thrombin cntr 46
OC(c1ccc(F)c(F)c1)c1ncc(-c2ccc(Cl)cc2)[nH]1 (stereo not given)	none (no result: IDE cell activ, TPT1 inh, IDE inh)
Cc1cc[n+](-c2ccccc2)c2ccccc12	none
CCN(CC)C(=O)c1ccc(Oc2ccc([N+](=O)[O-])cc2Cl)cc1	TPT1 inh 44, TbMetRS inhib 5.9 | TPT1 inh confirm inactive | RNase T1 inh inactive | Tb MetRS conf 13 | Jurkat cytotox inactive | TbMetRS FP orth inactive
CCOc1ccc(N(C)c2ccc(/C=C3/SC(=S)NC3=O)cc2)cc1	TPT1 inh 115, CSN deneddyl inh 87 | TPT1 inh confirm 128 | RNase T1 inh 127 | CSN deneddyl val inactive | MMP-2 counter 24 | Thrombin cntr 66
O=C1/C(=C/c2c[nH]c3ccccc23)CCC/C1=C\c1c[nH]c2ccccc12	TPT1 inh 51, TbMetRS inhib 6.2 | TPT1 inh confirm 147 | RNase T1 inh 137 | Tb MetRS conf 7.5 | Jurkat cytotox 18 | TbMetRS FP orth 18
Cc1ccc(-n2cccc2/C=C2/C(=N)N3C(=NC2=O)SN=C3S(C)(=O)=O)cc1Cl	TPT1 inh 32, CSN deneddyl inh 59 | TPT1 inh confirm 35 | RNase T1 inh 48 | CSN deneddyl val inactive | MMP-2 counter inactive | Thrombin cntr 39
CCc1ccc(Nc2n[n+](-c3ccccc3)c(-c3ccc(N(CC)CC)cc3)s2)cc1	TPT1 inh 105, CSN deneddyl inh 91, IDE inh 19 | TPT1 inh confirm 115 | RNase T1 inh 112 | IDE inh confirm 23 | HEK cytotox 58 | CSN deneddyl val inactive | MMP-2 counter -79 | Thrombin cntr inactive
COc1cc(/C=C2/SC(=S)N(Cc3ccccc3)C2=O)ccc1O	HNF4A DNA FP 69, TPT1 inh 24, CSN deneddyl inh 57, IDE inh 115 | TPT1 inh confirm 37 | RNase T1 inh 46 | IDE inh confirm 139 | HEK cytotox inactive | CSN deneddyl val 58 | MMP-2 counter inactive | Thrombin cntr inactive
CN(C)N=Nc1ccc(-c2cn(Cc3ccccc3)cn2)cc1	none
CN1/C(=C\C(=O)COC(=O)c2ccco2)C(C)(C)c2ccccc21	none
Fc1cccc(Cc2c(-c3ccco3)nc3ccc(Cl)cn23)c1	none (no result: IDE cell activ, TPT1 inh, IDE inh)
Cc1cccc(C)c1-n1cccc1/C=C1/C(=N)N2C(=NC1=O)SN=C2S(C)(=O)=O	none
O=C(CN(Cc1ccccc1F)C(=O)Cn1nnc(-c2cccs2)n1)NC1CCCCC1	none
CC(C)(C)Nc1nc(SCC(=O)Nc2ccccc2)nc(N2CCOCC2)n1	none
O=C(COc1ccc2c(-c3ccccc3)cc(=O)oc2c1)Nc1ccc(CN2CCOCC2)cc1	none
O=C1/C(=C\c2cccc(O)c2O)SC(=S)N1Cc1ccccc1	none
Clc1ccc(-c2ccc(-c3nn4c(-c5ccco5)nnc4s3)o2)cc1	none
O=[N+]([O-])c1ccc(/C=C/C2=NN(c3ccccc3)C(c3ccco3)C2)cc1 (stereo not given)	HNF4A DNA FP 83, TPT1 inh 70, CSN deneddyl inh 64, IDE inh 36 | TPT1 inh confirm 64 | RNase T1 inh 66 | IDE inh confirm 53 | HEK cytotox inactive | CSN deneddyl val 107 | MMP-2 counter inactive | Thrombin cntr inactive
CCOc1cc(/C=C2\SC(=S)N(C(C(=O)O)c3ccccc3)C2=O)ccc1O (stereo not given)	TPT1 inh 45, CSN deneddyl inh 41, IDE inh 68 | TPT1 inh confirm 48 | RNase T1 inh 61 | IDE inh confirm 140 | HEK cytotox inactive | CSN deneddyl val 81 | MMP-2 counter inactive | Thrombin cntr 55
Cn1c(=O)c2c(n(C)c1=O)n(C)c(=O)n2C	none (no result: IDE cell activ, TPT1 inh, IDE inh)
COc1cc(/C=C2\SC(=S)N(C(C(=O)O)c3ccccc3)C2=O)ccc1O (stereo not given)	TPT1 inh 27, CSN deneddyl inh 39, IDE inh 64 | TPT1 inh confirm 28 | RNase T1 inh 41 | IDE inh confirm 174 | HEK cytotox inactive | CSN deneddyl val 73 | MMP-2 counter inactive | Thrombin cntr 61
COc1cc(C2Nc3cccc4cccc(c34)N2)cc(OC)c1OC(C)=O	none

Source: PubChem BioAssay
